Results taken from ChEMBL document CHEMBL4396929, “Discovery and development of substituted thiadiazoles as inhibitors of Staphylococcus aureus Sortase A” (Bioorg Med Chem, 2019).
Activity calls are given as the source filed them. The rule behind the calls is not given here.

Columns and labels:
[1] = target: T1, Sortase A (Staphylococcus aureus) (UniProt Q9S446); assay: Inhibition of recombinant Staphylococcus aureus wild type truncated C-terminal His6 tagged Srt A at 200 uM using Abz-Leu-Pro-Glu-Thr-Gly-Lys(Dnp)-NH2 as substrate preincubated for 15 mins followed by substrate addition measured after 60 mins by FRET assay relative to control
T1 sequence (whole entry): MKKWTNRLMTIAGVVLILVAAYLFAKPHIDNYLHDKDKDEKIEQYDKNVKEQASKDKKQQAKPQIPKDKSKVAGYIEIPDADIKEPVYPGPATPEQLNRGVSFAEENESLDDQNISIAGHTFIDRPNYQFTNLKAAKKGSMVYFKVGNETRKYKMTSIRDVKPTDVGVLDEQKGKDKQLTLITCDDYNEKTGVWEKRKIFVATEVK
Method in brief: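 FRET read-out: cleavage of the internally quenched substrate relieves Dnp quenching of the Abz fluorophore, and the resulting fluorescence reports SrtA activity. Compound at 200 µM, 15 min preincubation with enzyme. Inhibition reported as mean ± SD, n = 3.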

[2] = target: T1, Sortase A (Staphylococcus aureus); assay: Binding affinity to Staphylococcus aureus SrtA by ligand based 1D CPMG relaxation dispersion NMR analysis
Method in brief: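 Ligand-observed 1D NMR: spectrum of ligand alone, then ligand with SrtA, acquired after a delay acting as a T2 filter. Binding is scored as a drop in ligand signal intensity.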

Staphylococcus aureus [3] = assay: Growth inhibition of Staphylococcus aureus CCUG 15915 measured after 18 to 24 hrs by broth microdilution assay; format: organism-based
Staphylococcus aureus [4] = assay: Growth inhibition of Staphylococcus aureus CCUG 17621 measured after 18 to 24 hrs by broth microdilution assay; format: organism-based
Escherichia coli = assay: Growth inhibition of Escherichia coli CCUG 17620 measured after 18 to 24 hrs by broth microdilution assay; format: organism-based; conditions: in vitro
Sortase A [5] = target: T2, Sortase A (Staphylococcus aureus, UniProt Q9S446); assay: (§1) Inhibition of recombinant Staphylococcus aureus wild type truncated C-terminal His6 tagged Srt A using Abz-Leu-Pro-Glu-Thr-Gly-Lys(Dnp)-NH2 as substrate preincubated for 30 mins followed by substrate addition measured after 60 mins by FRET assay in presence of 0.5 mM reducing agent, DTT
T2 sequence (Q9S446 whole entry): T1 sequence (whole entry)

Sortase A [6] = target: T2, Sortase A; assay: Inhibition of recombinant Staphylococcus aureus wild type truncated C-terminal His6 tagged Srt A using Abz-Leu-Pro-Glu-Thr-Gly-Lys(Dnp)-NH2 as substrate preincubated for 15 mins followed by substrate addition measured after 60 mins by FRET assay
[7] = target: T1, Sortase A (Staphylococcus aureus); assay: Covalent ligand binding to recombinant Staphylococcus aureus wild type truncated C-terminal His6 tagged SrtA assessed as enzyme modifications by measuring aminothiadiazolyl-thio (+130.96119 Da, +C2HN3S2) and nitrobenzyl-thio (+167.00410, +C7H5NO2S) fragments at 200 uM by LCMS analysis
[8] = target: T1, Sortase A (Staphylococcus aureus); assay: as §1
[9] = target: T1, Sortase A (Staphylococcus aureus); assay: Inhibition of recombinant Staphylococcus aureus wild type truncated C-terminal His6 tagged Srt A at 200 uM using Abz-Leu-Pro-Glu-Thr-Gly-Lys(Dnp)-NH2 as substrate preincubated for 6.3 hrs followed by substrate addition measured after 60 mins by FRET assay relative to control
[10] = target: T1, Sortase A (Staphylococcus aureus); assay: Covalent ligand binding to recombinant Staphylococcus aureus wild type truncated C-terminal His6 tagged SrtA assessed as enzyme modifications by measuring nicotinamido-thiadiazolyl thio (+235.98265 Da, +C8H4N4OS2) and nitrobenzyl-thio (+167.00410, +C7H5NO2S) fragments at 200 uM by LCMS analysis
[11] = target: T1, Sortase A (Staphylococcus aureus); assay: Irreversible ligand binding to Staphylococcus aureus SrtA using (Abz-Leu-Pro-Glu-Thr-Gly-Lys(Dnp)-NH2 as substrate by competitive binding based 1D CPMG relaxation dispersion NMR analysis
Method in brief: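 Ligand-observed CPMG competition: the ligand–SrtA sample is challenged with a known binder for the same site. Signal recovery indicates displacement and reversible binding; no recovery indicates irreversible binding.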

Sortase A [12] = target: T2, Sortase A; assay: Inhibition of recombinant Staphylococcus aureus wild type truncated C-terminal His6 tagged Srt A using Abz-Leu-Pro-Glu-Thr-Gly-Lys(Dnp)-NH2 as substrate preincubated for 30 mins followed by substrate addition measured after 60 mins by FRET assay
[13] = target: T1, Sortase A (Staphylococcus aureus); assay: Inhibition of recombinant Staphylococcus aureus wild type truncated C-terminal His6 tagged Srt A at 167 uM using Abz-Leu-Pro-Glu-Thr-Gly-Lys(Dnp)-NH2 as substrate preincubated for 15 mins followed by substrate addition measured after 60 mins by FRET assay relative to control
Method in brief: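 FRET activity assay with an internally quenched substrate. Cleavage by SrtA separates the Abz donor from the Dnp quencher, and the increase in fluorescence is read. Compound at 167 µM with 15 min incubation. Percent inhibition is given as mean ± SD, n = 2.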

[14] = target: T1, Sortase A (Staphylococcus aureus); assay: Binding affinity to Staphylococcus aureus 15N-labeled SrtA by protein based 2D SOFAST-HMQC NMR analysis
[15] = target: T1, Sortase A (Staphylococcus aureus); assay: Reversible ligand binding to Staphylococcus aureus SrtA using (Abz-Leu-Pro-Glu-Thr-Gly-Lys(Dnp)-NH2 as substrate by NMR competitive displacement analysis
Method in brief: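 Ligand-observed CPMG NMR uses a delay acting as a T2 filter. Spectra are taken of the ligand alone, then after SrtA is added, then after a known binder is added to compete for the site. Recovery of the ligand signal marks reversible, competitive binding.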

inhibition [1] [%]	SMILES	Activity [2]	IC50 (Sortase A [6]) [µM]	also measured
6	O=C(Nc1nnc(SCc2cccc([N+](=O)[O-])c2)s1)c1ccco1	–	–	–
0	Nc1nnc(SCc2ccccc2)s1	inactive	–	–
18	CC(=O)Nc1nnc(SCc2cccc([N+](=O)[O-])c2)s1	–	–	MIC (Staphylococcus aureus [3]): > 256 µg/mL; MIC (Staphylococcus aureus [4]): > 256 µg/mL; MIC (Escherichia coli): > 256 µg/mL
13	O=C(Nc1nnc(SCc2cccc([N+](=O)[O-])c2)s1)c1cccnc1	–	–	–
–	O=c1c(O)c(-c2ccc(O)cc2O)oc2cc(O)cc(O)c12 [MORIN]	–	–	IC50 (Sortase A [5]): 19 µM
–	FC(F)(F)c1ccnc(Sc2nc[nH]n2)n1	–	19	–
25	Nc1nnc(Sc2ccccc2)s1	inactive	–	–
13	Nc1nnc(SCCc2cccc([N+](=O)[O-])c2)s1	inactive	–	–
13	Nc1nnc(SCc2ccc3ccccc3c2)s1	–	–	–
5	Nc1nnc(SCc2ccc(F)cc2)s1	inactive	–	–
19	O=[N+]([O-])c1cccc(CSc2nnc(Br)s2)c1	–	–	–
8	O=C(Nc1nnc(SCc2cccc([N+](=O)[O-])c2)s1)c1ccncc1	Active	–	MIC (Staphylococcus aureus [3]): > 256 µg/mL; MIC (Staphylococcus aureus [4]): > 256 µg/mL; MIC (Escherichia coli): > 256 µg/mL
27	O=[N+]([O-])c1cccc(CSc2nnc(N3CCNCC3)s2)c1	inactive	–	MIC (Staphylococcus aureus [3]): > 256 µg/mL; MIC (Staphylococcus aureus [4]): > 256 µg/mL; MIC (Escherichia coli): > 256 µg/mL; inhibition [9]: 38%
–	CC(C)n1c(S)nc2c1c(=O)n(C)c(=O)n2C	–	50	Activity [11]: Active
2	N#Cc1ccc(CSc2nnc(N)s2)cc1	inactive	–	–
37	O=[N+]([O-])c1cccc(CSc2nnc(Nc3cccnc3)s2)c1	–	–	–
35	Nc1nnc(Sc2ccc([N+](=O)[O-])cc2)s1	inactive	–	IC50 (Sortase A [12]): Not Active
–	Nc1nnc(Sc2ccc([N+](=O)[O-])c3nonc23)s1	Active	6 to 6.2	inhibition [13]: 101%; inhibition [8]: inactive; Activity [14]: Active; Activity [15]: Active
–	CCSc1c(S)cnn(-c2ccccc2)c1=O	–	3	–
29	O=[N+]([O-])c1cccc(CSc2nnc(N3CCOCC3)s2)c1	Active	–	MIC (Staphylococcus aureus [3]): > 256 µg/mL; MIC (Staphylococcus aureus [4]): > 256 µg/mL; MIC (Escherichia coli): > 256 µg/mL

SMILES	inhibition [1] [%]	Activity [2]	IC50 (Sortase A [6]) [µM]	also measured
O=C(Nc1nnc(SCc2ccc([N+](=O)[O-])cc2)s1)c1ccncc1	99	inactive	42	–
Nc1nnc(SCc2ccc([N+](=O)[O-])cc2)s1	101	Active	26	MIC (Staphylococcus aureus [3]): > 256 µg/mL; MIC (Staphylococcus aureus [4]): > 256 µg/mL; MIC (Escherichia coli): > 256 µg/mL; Activity [7]: Active; inhibition [8]: inactive
N#Cc1ccccc1CSc1nnc(N)s1	1	Active	1740	MIC (Staphylococcus aureus [3]): > 256 µg/mL; MIC (Staphylococcus aureus [4]): > 256 µg/mL; MIC (Escherichia coli): > 256 µg/mL
O=[N+]([O-])c1ccc(CSc2nnc(N3CCOCC3)s2)cc1	104	Active	9	–
O=[N+]([O-])c1ccc(CSc2nnc(N3CCNCC3)s2)cc1	80	Active	71	–
Nc1nnc(SCc2cccc([N+](=O)[O-])c2)s1	11	Active	521	MIC (Staphylococcus aureus [3]): > 256 µg/mL; MIC (Staphylococcus aureus [4]): > 256 µg/mL; MIC (Escherichia coli): > 256 µg/mL
O=C(Nc1nnc(SCc2ccc([N+](=O)[O-])cc2)s1)c1cccnc1	100	inactive	3.8	Activity [10]: Active; inhibition [8]: inactive
CC(=O)Nc1nnc(SCc2ccc([N+](=O)[O-])cc2)s1	94	Active	127	–
